This note sets out measurements from ChEMBL document CHEMBL2331439 (J Med Chem, 2013).

Each structure is given as a SMILES string.

The target in experiment [1] is Glycogen synthase kinase-3 beta (Homo sapiens) (UniProt P49841). Briefly: Inhibition of recombinant GSK3B (unknown origin) at 5 uM by FRET-based Z'-LYTE assay. A digest of the protocol: (§1)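 Single-point panel screen at 5 μM in duplicate. ATP is at the apparent Km of each kinase, and the Z'-LYTE FRET peptide substrate is used. Each point has two control wells: a protease control for interference with development and a fluorescence control for interference with the FRET read-out. Values above 100% are treated as maximal inhibition and values below 0% as none.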

Experiment [2] addresses High affinity nerve growth factor receptor (Homo sapiens) (UniProt P04629). Briefly: Inhibition of recombinant NTRK1 (unknown origin) at 5 uM by FRET-based Z'-LYTE assay. Put shortly:
as §1

The target of experiment [3] is 3-phosphoinositide-dependent protein kinase 1 (Homo sapiens) (UniProt O15530). Briefly: Inhibition of recombinant PDK1 (unknown origin) at 5 uM by FRET-based Z'-LYTE assay. A digest of the protocol:
as §1

In experiment [4] the target is Rho-associated protein kinase 1 (Homo sapiens) (UniProt Q13464). Briefly: Inhibition of recombinant ROCK1 (unknown origin) at 5 uM by FRET-based Z'-LYTE assay. A digest of the protocol:
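Z'-LYTE FRET peptide (coumarin/fluorescein) phosphorylation was followed by protease development. Wells included a protease control for interference with development and a fluorescence control for interference with the FRET read. Values above 100% or below 0% were treated as maximal or no inhibition.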

Experiment [5] concerns the target Fibroblast growth factor receptor 1 (Homo sapiens) (UniProt P11362). Briefly: Inhibition of recombinant FGFR1 (unknown origin) at 5 uM by FRET-based Z'-LYTE assay. Put shortly: as §1
Experiment [6] addresses Receptor-type tyrosine-protein kinase FLT3 (Homo sapiens) (UniProt P36888). Briefly: Inhibition of recombinant FLT3 (unknown origin) at 5 uM by FRET-based Z'-LYTE assay. Put shortly:
as §1

Experiment [7] addresses Aurora kinase A (Homo sapiens) (UniProt O14965). Briefly: Inhibition of recombinant AURKA (unknown origin) at 5 uM by FRET-based Z'-LYTE assay. Put shortly: as §1
Experiment [8] has as its target Serine/threonine-protein kinase Chk1 (Homo sapiens) (UniProt O14757). Briefly: Inhibition of recombinant CHEK1 (unknown origin) at 5 uM by FRET-based Z'-LYTE assay. A digest of the protocol: as §1
For experiment [9], the target named is Serine/threonine-protein kinase Nek1 (Homo sapiens) (UniProt Q96PY6). Briefly: Inhibition of recombinant NEK1 (unknown origin) at 5 uM by FRET-based Z'-LYTE assay. A digest of the protocol: as §1
The target in experiment [10] is Vascular endothelial growth factor receptor 2 (Homo sapiens, UniProt P35968). Briefly: Inhibition of recombinant KDR (unknown origin) by FRET-based Z'-LYTE assay.
Experiment [11] has as its target Mitogen-activated protein kinase 14 (Homo sapiens, UniProt Q16539). Briefly: Inhibition of recombinant MAPK14 (unknown origin) by FRET-based Z'-LYTE assay.
In experiment [12] the target is T1, Serine/threonine-protein kinase Nek1 (Homo sapiens, UniProt Q96PY6).
T1 sequence (Q96PY6 whole entry): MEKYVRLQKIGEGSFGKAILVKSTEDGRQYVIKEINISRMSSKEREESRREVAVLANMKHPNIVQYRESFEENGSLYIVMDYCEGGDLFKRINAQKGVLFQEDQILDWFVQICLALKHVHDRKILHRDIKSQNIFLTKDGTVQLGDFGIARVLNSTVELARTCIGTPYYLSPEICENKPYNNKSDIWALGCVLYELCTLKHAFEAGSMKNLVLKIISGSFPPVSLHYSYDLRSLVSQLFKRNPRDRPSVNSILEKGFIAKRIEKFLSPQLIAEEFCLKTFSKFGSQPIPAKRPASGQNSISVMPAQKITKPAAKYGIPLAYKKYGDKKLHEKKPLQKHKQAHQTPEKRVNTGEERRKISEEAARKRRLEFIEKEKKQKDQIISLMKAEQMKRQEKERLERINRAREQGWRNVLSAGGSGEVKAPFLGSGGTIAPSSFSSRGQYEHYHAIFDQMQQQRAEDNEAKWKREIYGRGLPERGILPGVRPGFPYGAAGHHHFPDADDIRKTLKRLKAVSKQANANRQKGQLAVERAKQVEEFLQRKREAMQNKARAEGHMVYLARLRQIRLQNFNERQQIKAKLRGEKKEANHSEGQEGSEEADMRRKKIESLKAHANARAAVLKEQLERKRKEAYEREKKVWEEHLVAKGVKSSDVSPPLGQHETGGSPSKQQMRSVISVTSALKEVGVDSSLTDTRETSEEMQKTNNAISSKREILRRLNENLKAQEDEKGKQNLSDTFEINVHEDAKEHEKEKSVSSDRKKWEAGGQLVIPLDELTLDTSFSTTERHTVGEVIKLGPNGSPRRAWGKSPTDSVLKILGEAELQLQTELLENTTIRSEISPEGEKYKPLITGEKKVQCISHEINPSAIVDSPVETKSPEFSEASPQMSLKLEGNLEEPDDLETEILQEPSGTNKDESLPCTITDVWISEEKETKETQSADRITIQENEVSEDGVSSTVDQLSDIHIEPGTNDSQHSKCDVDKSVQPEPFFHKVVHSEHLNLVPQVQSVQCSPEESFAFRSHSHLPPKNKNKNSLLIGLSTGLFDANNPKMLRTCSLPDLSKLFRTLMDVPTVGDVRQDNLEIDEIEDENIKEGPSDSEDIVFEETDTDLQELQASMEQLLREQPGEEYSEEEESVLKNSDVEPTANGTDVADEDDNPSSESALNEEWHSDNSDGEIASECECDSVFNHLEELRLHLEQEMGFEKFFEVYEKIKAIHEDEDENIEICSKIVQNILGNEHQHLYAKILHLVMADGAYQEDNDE
Briefly: Inhibition of recombinant NEK1 (unknown origin) by FRET-based Z'-LYTE assay.

The target of experiment [13] is Serine/threonine-protein kinase mTOR (Homo sapiens) (UniProt P42345). Briefly: Inhibition of recombinant FRAP1 (unknown origin) at 5 uM by FRET-based Z'-LYTE assay. A digest of the protocol: as §1
Experiment [14] concerns the target Activin receptor type-1B (Homo sapiens) (UniProt P36896). Briefly: Inhibition of recombinant ACVR1B (unknown origin) at 5 uM by FRET-based Z'-LYTE assay. A digest of the protocol: as §1
In experiment [15] the target is Cyclin-dependent kinase 2/cyclin A (Homo sapiens) (UniProt P24941+P20248+P78396). Briefly: Inhibition of recombinant CDK2/cyclin A (unknown origin) at 5 uM by FRET-based Z'-LYTE assay. It is filed as protein-complex assay. Put shortly:
as §1

Experiment [16] deals with Tyrosine-protein kinase JAK3 (Homo sapiens) (UniProt P52333). Briefly: Inhibition of recombinant JAK3 (unknown origin) at 5 uM by FRET-based Z'-LYTE assay. Put shortly:
as §1

Experiment [17] has as its target Serine/threonine-protein kinase PAK 4 (Homo sapiens) (UniProt O96013). Briefly: Inhibition of recombinant PAK4 (unknown origin) at 5 uM by FRET-based Z'-LYTE assay. Put shortly:
as §1

Experiment [18] has as its target MAP kinase-activated protein kinase 2 (Homo sapiens, UniProt P49137). Conditions: 5 uM.

Aurora kinase A (Homo sapiens), sequence (O14965 whole entry): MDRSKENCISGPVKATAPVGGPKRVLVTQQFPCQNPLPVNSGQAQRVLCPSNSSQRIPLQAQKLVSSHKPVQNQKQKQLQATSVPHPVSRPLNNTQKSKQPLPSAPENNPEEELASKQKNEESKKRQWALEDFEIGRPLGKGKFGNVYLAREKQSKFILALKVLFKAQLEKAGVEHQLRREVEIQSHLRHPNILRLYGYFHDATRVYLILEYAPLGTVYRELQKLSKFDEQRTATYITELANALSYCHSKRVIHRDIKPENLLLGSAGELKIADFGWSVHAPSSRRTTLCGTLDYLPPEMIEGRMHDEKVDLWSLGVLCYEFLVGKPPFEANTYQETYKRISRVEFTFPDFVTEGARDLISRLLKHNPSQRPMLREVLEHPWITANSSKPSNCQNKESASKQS
Receptor-type tyrosine-protein kinase FLT3 (Homo sapiens), sequence (P36888 whole entry): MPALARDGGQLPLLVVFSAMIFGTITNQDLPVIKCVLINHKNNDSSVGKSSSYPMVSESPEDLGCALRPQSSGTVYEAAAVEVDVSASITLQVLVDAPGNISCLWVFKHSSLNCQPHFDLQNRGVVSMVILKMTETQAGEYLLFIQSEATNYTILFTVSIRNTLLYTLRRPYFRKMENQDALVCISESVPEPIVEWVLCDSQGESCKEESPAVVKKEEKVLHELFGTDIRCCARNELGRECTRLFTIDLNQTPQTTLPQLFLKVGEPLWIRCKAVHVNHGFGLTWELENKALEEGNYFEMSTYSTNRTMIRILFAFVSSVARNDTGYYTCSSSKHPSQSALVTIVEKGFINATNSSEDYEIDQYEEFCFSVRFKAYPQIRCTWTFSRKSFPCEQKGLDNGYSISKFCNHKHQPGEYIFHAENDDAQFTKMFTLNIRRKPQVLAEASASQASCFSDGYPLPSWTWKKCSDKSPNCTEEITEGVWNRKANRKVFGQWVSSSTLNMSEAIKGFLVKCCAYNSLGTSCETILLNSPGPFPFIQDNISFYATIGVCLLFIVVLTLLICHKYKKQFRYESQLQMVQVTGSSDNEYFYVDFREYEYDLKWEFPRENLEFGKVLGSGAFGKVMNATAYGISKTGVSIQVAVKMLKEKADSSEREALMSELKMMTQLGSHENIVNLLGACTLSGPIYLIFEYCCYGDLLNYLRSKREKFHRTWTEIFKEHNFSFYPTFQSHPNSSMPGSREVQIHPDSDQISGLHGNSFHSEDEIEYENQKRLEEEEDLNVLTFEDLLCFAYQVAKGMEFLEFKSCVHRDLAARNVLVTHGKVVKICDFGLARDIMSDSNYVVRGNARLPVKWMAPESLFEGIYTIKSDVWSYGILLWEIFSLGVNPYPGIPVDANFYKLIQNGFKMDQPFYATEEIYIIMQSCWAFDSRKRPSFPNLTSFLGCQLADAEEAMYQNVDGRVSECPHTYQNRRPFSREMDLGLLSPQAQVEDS
High affinity nerve growth factor receptor (Homo sapiens), sequence (P04629 33-796 limits assumed): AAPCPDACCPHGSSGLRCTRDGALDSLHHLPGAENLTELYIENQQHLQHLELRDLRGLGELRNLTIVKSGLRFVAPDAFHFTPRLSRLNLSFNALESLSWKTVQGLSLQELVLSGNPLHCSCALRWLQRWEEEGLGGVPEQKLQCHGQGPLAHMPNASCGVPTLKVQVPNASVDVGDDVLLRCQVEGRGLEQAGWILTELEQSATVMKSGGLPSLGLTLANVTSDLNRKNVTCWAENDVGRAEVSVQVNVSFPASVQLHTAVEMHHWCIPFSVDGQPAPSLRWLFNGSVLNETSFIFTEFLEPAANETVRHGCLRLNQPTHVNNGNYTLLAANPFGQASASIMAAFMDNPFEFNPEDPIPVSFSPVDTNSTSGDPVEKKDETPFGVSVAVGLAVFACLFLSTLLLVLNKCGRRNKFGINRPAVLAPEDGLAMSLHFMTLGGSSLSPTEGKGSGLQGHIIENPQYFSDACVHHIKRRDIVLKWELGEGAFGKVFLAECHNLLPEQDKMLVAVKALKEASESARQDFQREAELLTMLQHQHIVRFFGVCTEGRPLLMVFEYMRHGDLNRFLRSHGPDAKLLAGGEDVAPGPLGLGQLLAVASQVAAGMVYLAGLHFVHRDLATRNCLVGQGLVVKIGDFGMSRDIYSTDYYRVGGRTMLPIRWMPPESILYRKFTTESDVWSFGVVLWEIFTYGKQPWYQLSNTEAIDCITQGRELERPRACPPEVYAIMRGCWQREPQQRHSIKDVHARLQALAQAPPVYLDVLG
Tyrosine-protein kinase JAK3 (Homo sapiens), sequence (P52333 whole entry): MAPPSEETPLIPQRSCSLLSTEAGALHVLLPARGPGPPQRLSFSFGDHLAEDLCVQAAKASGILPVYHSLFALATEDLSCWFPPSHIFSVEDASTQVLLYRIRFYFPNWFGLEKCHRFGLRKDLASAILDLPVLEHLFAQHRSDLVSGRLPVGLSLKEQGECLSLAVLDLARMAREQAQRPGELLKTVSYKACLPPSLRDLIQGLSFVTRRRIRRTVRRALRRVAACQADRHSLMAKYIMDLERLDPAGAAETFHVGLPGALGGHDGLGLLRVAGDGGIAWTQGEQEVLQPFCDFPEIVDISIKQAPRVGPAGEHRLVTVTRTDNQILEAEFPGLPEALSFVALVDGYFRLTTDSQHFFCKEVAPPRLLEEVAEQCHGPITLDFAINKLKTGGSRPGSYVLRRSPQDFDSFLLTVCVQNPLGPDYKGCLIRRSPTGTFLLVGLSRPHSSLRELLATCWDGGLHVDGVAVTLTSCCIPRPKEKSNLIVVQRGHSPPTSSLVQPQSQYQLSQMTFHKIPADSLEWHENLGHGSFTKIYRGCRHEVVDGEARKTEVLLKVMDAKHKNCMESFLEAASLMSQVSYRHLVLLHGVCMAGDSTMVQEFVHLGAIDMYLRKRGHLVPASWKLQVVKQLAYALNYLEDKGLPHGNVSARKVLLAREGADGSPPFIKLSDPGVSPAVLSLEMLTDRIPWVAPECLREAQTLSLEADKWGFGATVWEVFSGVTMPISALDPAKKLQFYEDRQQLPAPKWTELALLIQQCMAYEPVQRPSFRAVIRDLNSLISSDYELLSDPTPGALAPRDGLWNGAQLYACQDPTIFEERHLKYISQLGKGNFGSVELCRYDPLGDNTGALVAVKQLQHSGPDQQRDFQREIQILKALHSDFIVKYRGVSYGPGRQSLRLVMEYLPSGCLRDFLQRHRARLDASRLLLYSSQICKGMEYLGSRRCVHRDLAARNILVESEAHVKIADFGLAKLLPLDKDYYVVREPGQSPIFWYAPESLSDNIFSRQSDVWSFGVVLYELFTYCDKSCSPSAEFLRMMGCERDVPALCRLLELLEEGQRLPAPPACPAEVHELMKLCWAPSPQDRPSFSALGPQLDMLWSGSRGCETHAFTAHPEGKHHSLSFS
3-phosphoinositide-dependent protein kinase 1 (Homo sapiens), sequence (O15530 whole entry): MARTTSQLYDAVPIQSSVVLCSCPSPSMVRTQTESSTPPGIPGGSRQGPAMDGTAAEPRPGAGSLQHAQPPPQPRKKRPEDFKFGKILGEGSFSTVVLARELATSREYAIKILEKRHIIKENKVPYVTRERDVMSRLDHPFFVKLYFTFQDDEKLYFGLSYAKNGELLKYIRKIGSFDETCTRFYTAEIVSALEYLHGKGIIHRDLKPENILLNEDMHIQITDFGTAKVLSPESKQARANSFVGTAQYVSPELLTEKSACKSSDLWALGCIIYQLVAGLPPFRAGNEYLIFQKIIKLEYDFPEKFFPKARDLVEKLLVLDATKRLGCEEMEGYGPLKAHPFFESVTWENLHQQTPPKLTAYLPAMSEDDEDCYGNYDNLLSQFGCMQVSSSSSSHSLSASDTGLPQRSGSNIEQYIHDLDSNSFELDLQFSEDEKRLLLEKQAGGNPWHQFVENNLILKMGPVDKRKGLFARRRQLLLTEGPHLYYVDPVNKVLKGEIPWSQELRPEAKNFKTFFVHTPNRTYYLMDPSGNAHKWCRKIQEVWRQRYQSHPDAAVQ
MAP kinase-activated protein kinase 2, sequence (P49137 whole entry, looked up): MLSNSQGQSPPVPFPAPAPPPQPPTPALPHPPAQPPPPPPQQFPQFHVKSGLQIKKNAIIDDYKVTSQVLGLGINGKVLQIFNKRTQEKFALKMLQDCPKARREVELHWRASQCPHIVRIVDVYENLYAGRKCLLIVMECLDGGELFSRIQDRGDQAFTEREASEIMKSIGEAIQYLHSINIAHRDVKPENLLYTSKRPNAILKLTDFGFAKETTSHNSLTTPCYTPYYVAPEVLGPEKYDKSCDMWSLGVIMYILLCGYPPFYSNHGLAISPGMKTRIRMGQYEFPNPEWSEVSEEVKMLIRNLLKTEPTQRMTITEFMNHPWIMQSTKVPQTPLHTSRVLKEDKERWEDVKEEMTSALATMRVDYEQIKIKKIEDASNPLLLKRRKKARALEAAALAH
Serine/threonine-protein kinase Chk1 (Homo sapiens), sequence (O14757 whole entry): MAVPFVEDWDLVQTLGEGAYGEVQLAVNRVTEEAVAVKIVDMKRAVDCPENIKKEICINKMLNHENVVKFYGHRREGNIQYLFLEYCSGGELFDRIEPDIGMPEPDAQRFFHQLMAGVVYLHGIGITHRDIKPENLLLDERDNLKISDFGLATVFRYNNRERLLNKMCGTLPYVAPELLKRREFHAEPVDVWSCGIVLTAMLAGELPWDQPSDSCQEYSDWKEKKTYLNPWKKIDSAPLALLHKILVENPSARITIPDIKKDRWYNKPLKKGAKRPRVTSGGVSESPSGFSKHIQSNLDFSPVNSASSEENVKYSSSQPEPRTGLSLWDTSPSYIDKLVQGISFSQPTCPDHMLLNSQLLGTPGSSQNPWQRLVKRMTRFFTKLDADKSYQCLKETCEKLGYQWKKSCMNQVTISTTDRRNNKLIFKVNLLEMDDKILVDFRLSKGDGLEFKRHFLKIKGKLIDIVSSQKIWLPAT

Turning to `O=C1/C(=C/c2ccccn2)CNC/C1=C\c1ccccn1`, the inhibition turned out to be 17% in experiment [1]; 25% in experiment [2]; 54% in [3]; 58% in [4]; 66% in experiment [5]; 69% in experiment [6]. Besides, the inhibition was 77% in experiment [7]; 90% in experiment [8]; 102% in experiment [9]; -5% in experiment [13]; 1% in experiment [14]; 1% in experiment [15]. The results for the inhibition in experiment [16], in experiment [17] and in experiment [18] were 15%, 18% and 85%, respectively. In addition, the IC50 in experiment [10] turned out to be 660 nM; in [11], 35000 nM; in experiment [12], 500 nM.
